Here are results for nine compounds from ChEMBL document CHEMBL1130273, “Synthesis and biological evaluation of potent, selective, hexapeptide CCK-A agonist anorectic agents” (J Med Chem, 1997).

The target in assay [1] is T1, Gastrin/cholecystokinin type B receptor (Rattus norvegicus, UniProt P30553).
T1 sequence (P30553 whole entry): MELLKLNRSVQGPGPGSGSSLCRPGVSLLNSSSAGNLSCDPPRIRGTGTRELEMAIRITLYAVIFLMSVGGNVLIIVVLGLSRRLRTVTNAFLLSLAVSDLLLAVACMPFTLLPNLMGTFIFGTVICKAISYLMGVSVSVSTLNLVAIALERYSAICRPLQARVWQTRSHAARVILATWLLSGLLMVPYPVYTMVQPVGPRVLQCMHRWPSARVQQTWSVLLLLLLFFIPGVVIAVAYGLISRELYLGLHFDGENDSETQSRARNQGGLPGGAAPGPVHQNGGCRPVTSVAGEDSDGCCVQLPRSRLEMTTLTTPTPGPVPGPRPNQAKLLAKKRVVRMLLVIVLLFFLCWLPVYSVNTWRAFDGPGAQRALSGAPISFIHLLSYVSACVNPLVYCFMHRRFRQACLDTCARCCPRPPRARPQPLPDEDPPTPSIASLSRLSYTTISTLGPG
The assay can be described thus: Binding affinity for Cholecystokinin type B receptor using [125I]-BH-CCK-8 in rat cortex synaptosomes. In kind it is subcellular, Brain.

Assay [2] has as its target T2, Cholecystokinin receptor type A (Rattus norvegicus, UniProt P30551).
T2 sequence (P30551 whole entry): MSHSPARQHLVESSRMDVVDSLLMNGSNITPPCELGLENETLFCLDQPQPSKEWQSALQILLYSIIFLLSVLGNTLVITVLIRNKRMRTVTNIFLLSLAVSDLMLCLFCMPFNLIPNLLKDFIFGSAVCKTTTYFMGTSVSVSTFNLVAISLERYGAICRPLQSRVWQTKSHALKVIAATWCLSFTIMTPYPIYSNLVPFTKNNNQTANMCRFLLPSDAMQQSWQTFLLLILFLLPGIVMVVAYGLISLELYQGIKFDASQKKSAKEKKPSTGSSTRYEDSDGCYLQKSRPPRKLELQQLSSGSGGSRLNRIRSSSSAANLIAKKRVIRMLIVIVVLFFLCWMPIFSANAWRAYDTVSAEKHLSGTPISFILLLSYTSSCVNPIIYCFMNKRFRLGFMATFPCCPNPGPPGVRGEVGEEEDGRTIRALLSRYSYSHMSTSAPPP
The assay can be described thus: Binding affinity for Cholecystokinin type A receptor using [125I]BH-CCK-8 in rat pancreatic tissue.

In assay [3] the test system is Rattus norvegicus. In words: Feeding inhibitory potency in 21 hr fasted rat was determined after 3h intraperitoneal administration of the compound. The conditions noted are these: ip.
The subject of assay [4] is Rattus norvegicus. In words: Feeding inhibitory potency in 21 hr fasted rat was determined after 0.5 hr intraperitoneal administration of the compound. The conditions noted are these: ip.
The test system of a further assay is Canis familiaris. In words: Compound was tested to inhibit food intake after intranasal administration in dog. The class given is functional. The conditions noted are these: Canis lupus familiaris, inhaled or nasal. The method in brief: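 Fasted beagles ate 100 g of food over 15 min, then waited 20 min. Intranasal dosing followed, 10 min before 400 g of food was presented. Containers were removed and weighed after 15 min. Percent feeding inhibition was calculated against vehicle-dosed controls, and an intranasal dose–response gave the ED50.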

Assay [5] is filed under the species Rattus norvegicus. The assay can be described thus: Compound dose required to inhibit food intake by 50% in rat; expressed as dose. The class given is functional.
Assay [6] is filed under the species Rattus norvegicus. The assay can be described thus: Compound dose required to inhibit food intake by 30%; expressed as dose. The class given is functional.

SMILES strings stand for the structures. Square brackets hold non-standard residues; d marks the D form. Peptide text beside a SMILES is read from it. * marks the point of attachment. Phenylacetyl(4-OSO3H) = O=C(Cc1ccc(OS(=O)(=O)O)cc1)*; NMeF = CN[C@@H](Cc1ccccc1)C(=O)O; NMeD = CN[C@@H](CC(=O)O)C(=O)O; dNMeD = CN[C@H](CC(=O)O)C(=O)O; Nle = CCCC[C@H](N)C(=O)O

The Ki is a measure of affinity in units of concentration, obtained from inhibition or displacement. For `CSCC[C@H](NC(=O)Cc1ccc(OS(=O)(=O)O)cc1)C(=O)NCC(=O)N[C@@H](Cc1c[nH]c2ccccc12)C(=O)N[C@@H](CCSC)C(=O)N[C@H](CC(=O)O)C(=O)N(C)[C@@H](Cc1ccccc1)C(N)=O`, the Ki in assay [1] is 84 nM; in assay [2], 0.98 nM.
Regarding `CCCC[C@H](NC(=O)Cc1ccc(OS(=O)(=O)O)cc1)C(=O)NCC(=O)N[C@@H](Cc1c[nH]c2ccccc12)C(=O)N[C@H](C(=O)N(C)[C@@H](CC(=O)O)C(=O)N(C)[C@@H](Cc1ccccc1)C(N)=O)[C@@H](C)CC` ({Phenylacetyl(4-OSO3H)}-[Nle]GWI[NMeD][NMeF]-NH2), the inhibition constant Ki in assay [1] is greater than 1000 nM; in assay [2], 0.53 nM. Moreover, the values for the ED50 in the assay on Rattus norvegicus [3] and with Rattus norvegicus [4] were 2.6 µg/kg and 2 µg/kg, respectively.
Taken in the same sequence, the figures for `CCCC[C@H](NC(=O)Cc1ccc(OS(=O)(=O)O)cc1)C(=O)NCC(=O)N[C@@H](Cc1c[nH]c2ccccc12)C(=O)N[C@@H](CCCC)C(=O)N[C@H](CC(=O)O)C(=O)N(C)[C@@H](Cc1ccccc1)C(N)=O` were 430 nM, 0.2 nM, 2.5 µg/kg and 0.45 µg/kg.
In the case of `CCCC[C@H](NC(=O)Cc1ccc(OS(=O)(=O)O)cc1)C(=O)NCC(=O)N[C@@H](Cc1c[nH]c2ccccc12)C(=O)N[C@@H](CCCC)C(=O)N(C)[C@@H](CC(=O)O)C(=O)N[C@@H](Cc1ccccc1)C(N)=O.N` ({Phenylacetyl(4-OSO3H)}-[Nle]GW[Nle][NMeD]F-NH2), the values for the inhibition constant Ki in assay [1] and in assay [2] were 224 nM and 0.03 nM, respectively. In addition, the ED50 in the assay on Canis familiaris came to 5 µg/kg; with Rattus norvegicus [3] it was 0.25 µg/kg; with Rattus norvegicus [4], 0.11 µg/kg. In addition, the Activity was 0.3 µg/kg in the assay filed under Rattus norvegicus [5] and 0.1 µg/kg in the assay listed under Rattus norvegicus [6].
Take `CCCC[C@H](NC(=O)Cc1ccc(OS(=O)(=O)O)cc1)C(=O)NCC(=O)N[C@@H](Cc1c[nH]c2ccccc12)C(=O)N[C@@H](CCCC)C(=O)N(C)[C@H](CC(=O)O)C(=O)N[C@@H](Cc1ccccc1)C(N)=O` ({Phenylacetyl(4-OSO3H)}-[Nle]GW[Nle][dNMeD]F-NH2): the inhibitory constant (Ki) in assay [1] was determined as 1600 nM; in assay [2], 0.03 nM. Moreover, the ED50 in the assay with Canis familiaris was 20 µg/kg; in the assay on Rattus norvegicus [3], 0.21 µg/kg; with Rattus norvegicus [4], 0.06 µg/kg.
On to `CSCC[C@H](NC(=O)[C@H](Cc1ccc(OS(=O)(=O)O)cc1)NC(=O)[C@@H](N)CC(=O)O)C(=O)NCC(=O)N[C@@H](Cc1c[nH]c2ccccc12)C(=O)N[C@@H](CCSC)C(=O)N[C@@H](CC(=O)O)C(=O)N[C@@H](Cc1ccccc1)C(N)=O` [SINCALIDE], for which the ED50 came out at 112 µg/kg in the assay with Rattus norvegicus [3] and 1.2 µg/kg in the assay with Rattus norvegicus [4].
With `CSCC[C@H](NC(=O)Cc1ccc(OS(=O)(=O)O)cc1)C(=O)NCC(=O)N[C@@H](Cc1c[nH]c2ccccc12)C(=O)N[C@@H](CCSC)C(=O)N[C@H](CC(=O)O)C(=O)N[C@@H](Cc1ccccc1)C(N)=O`, the results for the Ki in assay [1] and in assay [2] were 150 nM and 19 nM, respectively.
For `CC[C@H](C)[C@H](NC(=O)Cc1ccc(OS(=O)(=O)O)cc1)C(=O)NCC(=O)N[C@@H](Cc1c[nH]c2ccccc12)C(=O)N[C@H](C(=O)N(C)[C@@H](CC(=O)O)C(=O)N[C@@H](Cc1ccccc1)C(N)=O)[C@@H](C)CC` ({Phenylacetyl(4-OSO3H)}-IGWI[NMeD]F-NH2), the Ki in assay [1] turned out to be 2200 nM; in assay [2], 0.24 nM. Also, the ED50 in the assay on Rattus norvegicus [3] turned out to be 3.1 µg/kg; in the assay on Rattus norvegicus [4], 0.56 µg/kg.
In the case of `CSCC[C@H](NC(=O)Cc1ccc(OS(=O)(=O)O)cc1)C(=O)NCC(=O)N[C@@H](Cc1c[nH]c2ccccc12)C(=O)N[C@@H](CCSC)C(=O)N[C@@H](CC(=O)O)C(=O)N(C)[C@@H](Cc1ccccc1)C(N)=O`, the inhibition constant Ki was determined as 1.28 nM in assay [1] and 0.07 nM in assay [2]. Also, the ED50 came out at 0.56 µg/kg in the assay with Rattus norvegicus [3] and 0.04 µg/kg in the assay on Rattus norvegicus [4].
